Assays:
Mus musculus [1] = test: Toxicity in human Panc1 cells xenografted athymic mouse assessed as loss of body weight at 14 mg/kg, po administered in q4dx4 schedule; assay type: organism-based, PANC-1; design: dose 14 mg/kg, route oral; conditions: in vivo
PANC-1 [2] = test: Antitumor activity against human Panc1 cells xenografted athymic mouse assessed as inhibition of tumor volume at 14 mg/kg, po administered in q4dx4 schedule; assay type: functional
Outline: (§1)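 Human tumor xenografts (CoBa colon, MKN-28 gastric, Panc-1 pancreatic) grown subcutaneously in mice. Drug given orally on an intermittent q4dx4 schedule. Read-out is % tumor volume inhibition in treated versus control mice. Complete responses were scored as tumor disappearance lasting at least ten days.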

Mus musculus [3] = test: Toxicity in human MKN28 cells xenografted athymic mouse assessed as survival at 6 mg/kg, po administered in q4dx4 schedule; assay type: organism-based, MKN-28; design: dose 6 mg/kg, route oral; conditions: in vivo
Outline: (§2)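 Mice carried subcutaneous human tumor xenografts (CoBa, MKN-28 or Panc-1). They were dosed orally on an intermittent q4dx4 schedule, which was also used to set the maximum tolerated dose. Toxicity was scored as lethal toxicity, given as dead/treated mice. Drug-induced % body weight loss was also recorded.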

Mus musculus [4] = test: Toxicity in human Panc1 cells xenografted athymic mouse assessed as survival at 14 mg/kg, po administered in q4dx4 schedule; assay type: organism-based, PANC-1; design: dose 14 mg/kg, route oral; conditions: in vivo; outline: as §2
Mus musculus [5] = test: Toxicity in human MKN28 cells xenografted athymic mouse assessed as loss of body weight at 12 mg/kg, po administered in q4dx4 schedule; assay type: organism-based, MKN-28; design: dose 12 mg/kg, route oral; conditions: in vivo
Outline: (§3)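 Oral dosing on an intermittent q4dx4 schedule in mice bearing MKN-28 gastric carcinoma xenografts. Tumor volume inhibition % is relative to controls. Body weight loss % is the loss induced by drug treatment.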

[6] = Antitumor activity against human CoBa cells xenografted athymic mouse assessed as inhibition of tumor volume at 15 mg/kg, po administered in q4dx4 schedule; assay type: functional; outline: as §1
Mus musculus [7] = test: Toxicity in human MKN28 cells xenografted athymic mouse assessed as loss of body weight at 3 mg/kg, po administered in q4dx4 schedule; assay type: organism-based, MKN-28; design: dose 3 mg/kg, route oral; conditions: in vivo; outline: as §3
Mus musculus [8] = test: Toxicity in human MKN28 cells xenografted athymic mouse assessed as survival at 3 mg/kg, po administered in q4dx4 schedule; assay type: organism-based, MKN-28; design: dose 3 mg/kg, route oral; conditions: in vivo; outline: as §2
HT-29 [9] = test: Resistant index, ratio of IC50 for BCRP overexpressing mitoxantrone-resistant human HT29 cells to IC50 for human HT29 cells; assay type: functional
Outline: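 Resistance index in HT29/mit, the BCRP-overexpressing subline. IC50 values come from the 1-h exposure growth inhibition assay, as 50% growth reduction versus untreated controls.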

PANC-1 [10] = test: Antitumor activity against human Panc1 cells xenografted athymic mouse assessed as inhibition of tumor volume at 15 mg/kg, po administered in q4dx4 schedule; assay type: functional; outline: as §1
Mus musculus [11] = test: Toxicity in human CoBa cells xenografted athymic mouse assessed as survival at 15 mg/kg, po administered in q4dx4 schedule; assay type: organism-based; design: dose 15 mg/kg, route oral; conditions: in vivo; outline: as §2
MKN-28 [12] = test: Antitumor activity against human MKN28 cells xenografted athymic mouse assessed as inhibition of tumor volume at 3 mg/kg, po administered in q4dx4 schedule; assay type: functional; outline: as §3
Mus musculus [13] = test: Toxicity in human Panc1 cells xenografted athymic mouse assessed as loss of body weight at 15 mg/kg, po administered in q4dx4 schedule; assay type: organism-based, PANC-1; design: dose 15 mg/kg, route oral; conditions: in vivo
MKN-28 [14] = test: Antitumor activity against human MKN28 cells xenografted athymic mouse assessed as inhibition of tumor volume at 6 mg/kg, po administered in q4dx4 schedule; assay type: functional; outline: as §3
Mus musculus [15] = test: Toxicity in human CoBa cells xenografted athymic mouse assessed as loss of body weight at 20 mg/kg, po administered in q4dx4 schedule; assay type: organism-based; design: dose 20 mg/kg, route oral; conditions: in vivo
Outline: (§4)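 Mice bearing subcutaneous CoBa colon carcinoma were treated on a q4dx4 schedule, orally or, for CPT11, at 50 mg/kg. Body weight loss % is the loss induced by drug treatment.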

Mus musculus [16] = test: Toxicity in human MKN28 cells xenografted athymic mouse assessed as survival at 12 mg/kg, po administered in q4dx4 schedule; assay type: organism-based, MKN-28; design: dose 12 mg/kg, route oral; conditions: in vivo; outline: as §2
MKN-28 [17] = test: Antitumor activity against human MKN28 cells xenografted athymic mouse assessed as inhibition of tumor volume at 12 mg/kg, po administered in q4dx4 schedule; assay type: functional; outline: as §3
HT-29 [18] = test: Antiproliferative activity against human HT29 cells after 1 hr of drug exposure measured after 72 hrs; assay type: functional, cell-based
Outline: (§5)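 Growth inhibition after 1-h drug exposure; IC50 is the concentration giving 50% reduction of cell growth versus untreated controls. Values are means ± SD from at least three experiments.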

HT-29 [19] = test: Antiproliferative activity against BCRP overexpressing mitoxantrone-resistant human HT29 cells after 1 hr of drug exposure measured after 72 hrs; assay type: functional, cell-based; outline: as §5
Mus musculus [20] = test: Toxicity in human CoBa cells xenografted athymic mouse assessed as loss of body weight at 15 mg/kg, po administered in q4dx4 schedule; assay type: organism-based; design: dose 15 mg/kg, route oral; conditions: in vivo; outline: as §4
NCI-H460 [21] = test: Antiproliferative activity against human H460 cells after 1 hr of drug exposure measured after 72 hrs; assay type: functional, cell-based; outline: as §5
Mus musculus [22] = test: Toxicity in human MKN28 cells xenografted athymic mouse assessed as loss of body weight at 6 mg/kg, po administered in q4dx4 schedule; assay type: organism-based, MKN-28; design: dose 6 mg/kg, route oral; conditions: in vivo; outline: as §3
[23] = Toxicity in po dosed human MKN28 cells xenografted athymic mouse administered in q4dx4 schedule; assay type: organism-based, MKN-28; conditions: in vivo
Mus musculus [24] = test: Toxicity in human CoBa cells xenografted athymic mouse assessed as loss of body weight at 2 mg/kg, po administered in q4dx4 schedule; assay type: organism-based; design: dose 2 mg/kg, route oral; conditions: in vivo; outline: as §4
Mus musculus [25] = test: Toxicity in human CoBa cells xenografted athymic mouse assessed as survival at 2 mg/kg, po administered in q4dx4 schedule; assay type: organism-based; design: dose 2 mg/kg, route oral; conditions: in vivo; outline: as §2
NCI-H460 [26] = test: Antiproliferative activity against human H460 cells after 2 hrs of drug exposure measured after 72 hrs; assay type: functional, cell-based
Outline: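 Growth inhibition with IC50 taken after 2-h drug exposure, as the concentration giving 50% reduction of cell growth versus untreated controls.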

[27] = Antitumor activity against human CoBa cells xenografted in athymic mouse assessed as inhibition of tumor volume at 2 mg/kg, po administered in q4dx4 schedule; assay type: functional; outline: as §1

CCC1(O)CC(=O)OCc2c1cc1n(c2=O)Cc2c-1nc1ccccc1c2/C=N/OC(C)(C)C (racemic)
Activity (Mus musculus [1]): 5%
LCK (PANC-1 [2]): 1.4
inhibition in vivo at 14 mg/kg (PANC-1 [2]; Mus musculus, PANC-1): 99%
Activity (Mus musculus [3]): Non-toxic
Activity (Mus musculus [4]): Non-toxic
Activity (Mus musculus [5]): 2%
LCK [6]: 1.3
inhibition in vivo at 15 mg/kg ([6]; Homo sapiens, CoBa): 95%
Activity (Mus musculus [7]): 0%
Activity (Mus musculus [8]): Non-toxic
Ratio IC50 (HT-29 [9]): 14
LCK (PANC-1 [10]): 1.6
Activity (Mus musculus [11]): Non-toxic
inhibition in vivo at 3 mg/kg (MKN-28 [12]): 71%
Activity (Mus musculus [13]): 16%
inhibition in vivo at 6 mg/kg (MKN-28 [14]): 47%
Activity (Mus musculus [15]): 18%
Activity (Mus musculus [16]): Non-toxic
inhibition in vivo at 12 mg/kg (MKN-28 [17]): 81%
IC50 (HT-29 [18]): 41 nM
IC50 (HT-29 [19]): 560 nM
Activity (Mus musculus [20]): 21%
IC50 (NCI-H460 [21]): 36.8 nM
Activity (Mus musculus [22]): 0%
MTD [23]: 12 mg/kg

CCc1c2c(nc3ccc(O)cc13)-c1cc3c(c(=O)n1C2)COC(=O)[C@]3(O)CC [7-ETHYL-10-HYDROXYCAMPTOTHECIN]
Ratio IC50 (HT-29 [9]): 17
IC50 (HT-29 [18]): 670 nM
IC50 (HT-29 [19]): 11500 nM
IC50 (NCI-H460 [21]): 220 nM

CC[C@@]1(O)C(=O)OCc2c1cc1n(c2=O)Cc2cc3ccccc3nc2-1 [CAMPTOTHECIN]
Ratio IC50 (HT-29 [9]): 2.8
IC50 (HT-29 [18]): 3160 nM
IC50 (HT-29 [19]): 8810 nM
IC50 (NCI-H460 [21]): 180 nM

CC[C@@]1(O)C(=O)OCc2c1cc1n(c2=O)Cc2c-1nc1ccccc1c2/C=N/OC(C)(C)C [GIMATECAN]
Activity (Mus musculus [24]): 18%
Activity (Mus musculus [25]): Non-toxic
Ratio IC50 (HT-29 [9]): 1.2
IC50 (NCI-H460 [26]): 15 nM
LCK [27]: 1.1
inhibition in vivo at 2 mg/kg ([27]; Homo sapiens, CoBa): 90%
IC50 (HT-29 [18]): 56 nM
IC50 (HT-29 [19]): 70 nM
IC50 (NCI-H460 [21]): 20 nM

CC[C@@]1(O)CC(=O)OCc2c1cc1n(c2=O)Cc2cc3ccccc3nc2-1 [HOMOCAMPTOTHECIN]
Ratio IC50 (HT-29 [9]): 19
IC50 (HT-29 [18]): 440 nM
IC50 (HT-29 [19]): 8550 nM
IC50 (NCI-H460 [21]): 49.6 nM

CC[C@@]1(O)C(=O)OCc2c1cc1n(c2=O)Cc2cc3c(CN(C)C)c(O)ccc3nc2-1 [TOPOTECAN]
Ratio IC50 (HT-29 [9]): 34
IC50 (HT-29 [18]): 1350 nM
IC50 (HT-29 [19]): 46300 nM
